Experimental data reported in ChEMBL document CHEMBL1275327, “Synthesis and biological activities of pyrazolo[3,4-g]quinoxaline derivatives” (Eur J Med Chem, 2010).
The source made the active and inactive calls. The rule behind the calls is not given here.

What was measured:
[1] = system: PC-3; test: Antiproliferative activity against human PC3 cells assessed as inhibition of cell proliferation at 10 uM after 48 hrs by resazurin reduction test; format: functional; details: PC-3, 48 h
Summary of the method: (§1)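 PA1 and PC3 screen: cells at 5×10^3/well adhered 16 h, then were treated 48 h continuously at 1 and 10 µM from a 20 mM DMSO stock. Growth inhibition was scored by resazurin reduction (25 µg/mL, 1 h, 37 °C; fluorescence ex 530/em 590 nm) relative to control wells after blank subtraction.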

[2] = molecular target: Serine/threonine-protein kinase pim-2 (Homo sapiens) (UniProt Q9P1W9); test: Inhibition of Pim2 assessed as residual enzyme activity at 10 uM
Chain of Serine/threonine-protein kinase pim-2 (Homo sapiens) (Q9P1W9 whole entry, looked up): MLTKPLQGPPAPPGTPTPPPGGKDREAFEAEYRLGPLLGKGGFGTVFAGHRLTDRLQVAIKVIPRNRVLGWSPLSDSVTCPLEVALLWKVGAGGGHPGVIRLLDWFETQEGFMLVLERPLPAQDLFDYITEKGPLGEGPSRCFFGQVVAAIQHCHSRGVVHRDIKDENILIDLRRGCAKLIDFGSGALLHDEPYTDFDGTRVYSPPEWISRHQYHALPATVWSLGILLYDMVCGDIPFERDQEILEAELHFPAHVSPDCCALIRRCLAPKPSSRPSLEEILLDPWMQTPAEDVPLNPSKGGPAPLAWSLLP

[3] = molecular target: Serine/threonine-protein kinase pim-1 (Homo sapiens) (UniProt P11309); test: Inhibition of Pim1 assessed as residual enzyme activity at 10 uM
Chain of Serine/threonine-protein kinase pim-1 (Homo sapiens) (P11309 whole entry, looked up): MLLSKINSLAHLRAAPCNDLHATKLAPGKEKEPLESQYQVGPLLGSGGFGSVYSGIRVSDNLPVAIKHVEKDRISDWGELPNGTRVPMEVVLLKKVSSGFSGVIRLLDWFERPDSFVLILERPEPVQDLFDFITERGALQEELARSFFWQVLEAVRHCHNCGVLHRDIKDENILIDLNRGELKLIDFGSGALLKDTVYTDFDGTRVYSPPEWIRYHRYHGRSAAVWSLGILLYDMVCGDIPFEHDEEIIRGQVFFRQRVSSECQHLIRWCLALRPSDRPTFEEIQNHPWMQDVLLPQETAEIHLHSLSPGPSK

[4] = molecular target: Serine/threonine-protein kinase pim-3 (Homo sapiens) (UniProt Q86V86); test: Inhibition of Pim3 assessed as residual enzyme activity at 10 uM
[5] = system: PA-1; test: Antiproliferative activity against human PA1 cells assessed as inhibition of cell proliferation at 10 uM after 48 hrs by resazurin reduction test; format: functional; details: PA-1, 48 h; summary of the method: as §1
[6] = system: DU-145; test: Antiproliferative activity against human DU145 cells assessed as inhibition of cell proliferation at 10 uM after 48 hrs by resazurin reduction test; format: functional; details: DU-145, 48 h
[7] = Antiproliferative activity against human Fibroblast assessed as inhibition of cell proliferation at 10 uM after 48 hrs by resazurin reduction test; format: cell-based; details: human fibroblasts
[8] = molecular target: Serine/threonine-protein kinase pim-1 (Homo sapiens) (UniProt P11309); test: Inhibition of Pim1 assessed as residual enzyme activity at 1 uM
[9] = molecular target: Serine/threonine-protein kinase pim-2 (Homo sapiens) (UniProt Q9P1W9); test: Inhibition of Pim2 assessed as residual enzyme activity at 1 uM
[10] = molecular target: Serine/threonine-protein kinase pim-3 (Homo sapiens) (UniProt Q86V86); test: Inhibition of Pim3 assessed as residual enzyme activity at 1 uM
[11] = Antiproliferative activity against human Fibroblast after 48 hrs by resazurin reduction test; format: cell-based
Summary of the method: (§2)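 Cells grown as monolayers in MEM with Earle's salts, 10% FCS, pyruvate, non-essential amino acids and gentamicin at 37 °C, 5% CO2. 5×10^3 cells/well adhered 16 h, then had 48 h continuous exposure to drug from a 20 mM DMSO stock. Resazurin (25 µg/mL, 1 h, 37 °C) was read by fluorescence (ex 530/em 590 nm). IC50 came from blank-corrected survival % vs control wells.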

[12] = system: PC-3; test: Antiproliferative activity against human PC3 cells after 48 hrs by resazurin reduction test; format: functional, cell-based; details: PC-3, 48 h; summary of the method: as §2
[13] = system: PA-1; test: Antiproliferative activity against human PA1 cells after 48 hrs by resazurin reduction test; format: functional, cell-based; details: PA-1, 48 h; summary of the method: as §2
[14] = system: DU-145; test: Antiproliferative activity against human DU145 cells after 48 hrs by resazurin reduction test; format: functional, cell-based; details: DU-145, 48 h; summary of the method: as §2

Activity [2] | Activity [3] | Activity [4] | Activity [8] | Activity [9] | Activity [10] | IC50 [12] | IC50 [14] | Compound | inhibition at 10 µM [1] | inhibition at 10 µM [5] | inhibition at 10 µM [6] | inhibition at 48 h, 10 µM [7] | IC50 [11] | IC50 [13]
inactive | 66.6% | 46.4% | 95% | inactive | 81% |  |  | c1n[nH]c2cc3nc4c(nc3cc12)CCC4 | < 50% | < 50% | < 50% | < 50% |  | 
inactive | 49% | 31% | 89% | inactive | 84% | > 50 µM | > 50 µM | CCc1nc2cc3cn[nH]c3cc2nc1CC |  |  |  |  | > 50 µM | 6.5 µM
76% | 45% | 37% | 88% | 82% | 95% |  |  | CC1(C)[C@@H]2CC[C@@]1(C)c1nc3cc4cn[nH]c4cc3nc12 | < 50% | < 50% | < 50% | < 50% |  | 
inactive | 59% | 44% | 88.5% | inactive | 72% | > 50 µM | > 50 µM | CC1Cc2nc3cc4[nH]ncc4cc3nc2C1C (racemic) |  |  |  |  | > 50 µM | 6.1 µM
78% | 71% | 43% | 96% | inactive | 83% |  |  | CC1(C)[C@H]2CC[C@]1(C)c1nc3cc4[nH]ncc4cc3nc12 | < 50% | < 50% | < 50% | < 50% |  | 
inactive | 59% | 32% | 95% | inactive | 69% |  |  | Nc1cc2cn[nH]c2cc1N | < 50% | < 50% | < 50% | < 50% |  | 
inactive | 55.1% | 19.7% | 90% | inactive | 58% | > 50 µM | > 50 µM | c1n[nH]c2cc3nc4c(nc3cc12)CCCC4 |  |  |  |  | > 50 µM | 16 µM
inactive | 83% | 79% | inactive | inactive | 95% | > 50 µM | 35 µM | c1ccc(C2Cc3nc4cc5cn[nH]c5cc4nc3C2)cc1 (racemic) |  |  |  |  | > 50 µM | 4.1 µM
inactive | 69% | 33% | inactive | inactive | 73% | > 50 µM | > 50 µM | CC1Cc2nc3cc4cn[nH]c4cc3nc2C1C (racemic) |  |  |  |  | > 50 µM | 4.7 µM
